The values below come from ChEMBL document CHEMBL3352338, “Development and biological evaluation of potent and selective c-KIT(D816V) inhibitors” (J Med Chem, 2014).

Experiment [1] in a line: Antiproliferative activity against human HMC-1.2 cells carrying V560G, D816V mutant assessed as cell growth inhibition by MTT assay. It is filed as functional, cell-based. Summed up: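 Cell viability by MTT assay in imatinib-resistant HMC-1.2 human mast cells (V560G, D816V), 48 h exposure across a range of concentrations.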
Experiment [2] concerns the target Mast/stem cell growth factor receptor Kit (Homo sapiens, UniProt P10721, D816V). The experiment is described as follows: Inhibition of c-KIT D816V mutant (unknown origin).
In experiment [3] the target is Mast/stem cell growth factor receptor Kit (Homo sapiens, UniProt P10721). The experiment is described as follows: Inhibition of wild type c-KIT (unknown origin).
For experiment [4], the target named is Phosphatidylinositol 4,5-bisphosphate 3-kinase catalytic subunit alpha isoform (Homo sapiens, UniProt P42336). The experiment is described as follows: Inhibition of PI3Kalpha (unknown origin).
The target in experiment [5] is Signal transducer and activator of transcription 3 (Homo sapiens) (UniProt P40763). The experiment is described as follows: Inhibition of STAT3 phosphorylation in imatinib-resistant human HMC-1.2 cells at 5 uM after 1 hr by Western immunoblotting analysis. (In general: Immunoblotting shows a protein as a band on a membrane.)

Activity calls are given as the source filed them. The calls are words filed in the database; no cut-off is given here.

Chain of Mast/stem cell growth factor receptor Kit (Homo sapiens, UniProt P10721, D816V) (P10721 26-976 D816V limits assumed): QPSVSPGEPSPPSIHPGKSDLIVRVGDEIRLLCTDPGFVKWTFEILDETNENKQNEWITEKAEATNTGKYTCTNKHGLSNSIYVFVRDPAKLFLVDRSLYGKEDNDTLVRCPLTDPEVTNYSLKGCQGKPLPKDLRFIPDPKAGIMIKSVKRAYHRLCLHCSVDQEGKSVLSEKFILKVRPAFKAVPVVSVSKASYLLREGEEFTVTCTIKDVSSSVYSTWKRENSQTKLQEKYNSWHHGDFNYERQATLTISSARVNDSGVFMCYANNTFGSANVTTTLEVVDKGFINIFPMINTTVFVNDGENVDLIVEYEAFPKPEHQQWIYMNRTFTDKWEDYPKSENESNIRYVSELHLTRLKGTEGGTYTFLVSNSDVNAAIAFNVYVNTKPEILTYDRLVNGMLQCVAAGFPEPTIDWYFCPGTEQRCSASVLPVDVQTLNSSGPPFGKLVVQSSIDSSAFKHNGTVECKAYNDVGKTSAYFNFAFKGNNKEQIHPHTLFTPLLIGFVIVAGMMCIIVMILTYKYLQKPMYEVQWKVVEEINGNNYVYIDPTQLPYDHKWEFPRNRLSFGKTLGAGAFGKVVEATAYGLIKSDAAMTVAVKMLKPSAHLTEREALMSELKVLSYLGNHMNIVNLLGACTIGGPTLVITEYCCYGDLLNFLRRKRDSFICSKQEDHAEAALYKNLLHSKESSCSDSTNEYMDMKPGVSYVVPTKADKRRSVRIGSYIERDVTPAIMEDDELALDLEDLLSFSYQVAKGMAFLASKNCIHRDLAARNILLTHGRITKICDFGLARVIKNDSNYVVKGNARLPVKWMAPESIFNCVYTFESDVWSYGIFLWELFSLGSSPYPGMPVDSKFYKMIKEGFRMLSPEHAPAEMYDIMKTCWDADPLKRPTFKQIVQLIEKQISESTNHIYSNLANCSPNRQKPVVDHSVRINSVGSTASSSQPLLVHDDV
Chain of Phosphatidylinositol 4,5-bisphosphate 3-kinase catalytic subunit alpha isoform (P42336 whole entry, canonical isoform): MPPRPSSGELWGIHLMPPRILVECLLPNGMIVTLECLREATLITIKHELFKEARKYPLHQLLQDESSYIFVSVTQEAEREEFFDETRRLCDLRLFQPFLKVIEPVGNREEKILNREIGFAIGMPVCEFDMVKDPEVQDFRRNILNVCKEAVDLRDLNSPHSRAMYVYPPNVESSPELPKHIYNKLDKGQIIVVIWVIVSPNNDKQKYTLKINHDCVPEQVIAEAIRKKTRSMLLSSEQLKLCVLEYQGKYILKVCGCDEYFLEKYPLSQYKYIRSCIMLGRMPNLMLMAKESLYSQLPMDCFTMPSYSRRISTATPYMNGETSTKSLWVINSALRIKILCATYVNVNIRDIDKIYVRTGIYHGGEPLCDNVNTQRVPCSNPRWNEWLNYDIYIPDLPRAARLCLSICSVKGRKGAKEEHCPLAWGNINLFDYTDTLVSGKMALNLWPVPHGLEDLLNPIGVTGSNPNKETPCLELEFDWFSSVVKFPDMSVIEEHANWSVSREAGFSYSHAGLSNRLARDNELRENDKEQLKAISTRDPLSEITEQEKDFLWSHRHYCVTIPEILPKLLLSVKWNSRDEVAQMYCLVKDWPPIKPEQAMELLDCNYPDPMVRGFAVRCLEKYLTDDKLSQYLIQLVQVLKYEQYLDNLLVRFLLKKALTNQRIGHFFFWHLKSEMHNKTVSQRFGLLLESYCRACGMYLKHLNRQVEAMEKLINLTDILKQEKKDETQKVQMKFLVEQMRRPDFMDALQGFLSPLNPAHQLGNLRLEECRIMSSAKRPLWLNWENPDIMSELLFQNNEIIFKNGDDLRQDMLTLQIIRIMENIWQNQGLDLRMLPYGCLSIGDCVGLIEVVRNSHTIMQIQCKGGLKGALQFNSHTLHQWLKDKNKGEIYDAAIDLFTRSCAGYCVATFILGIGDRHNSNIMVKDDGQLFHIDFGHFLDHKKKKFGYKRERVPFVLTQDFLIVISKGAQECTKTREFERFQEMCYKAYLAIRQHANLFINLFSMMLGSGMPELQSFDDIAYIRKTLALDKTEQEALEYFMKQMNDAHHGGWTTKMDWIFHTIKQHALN
Chain of Mast/stem cell growth factor receptor Kit (Homo sapiens, UniProt P10721) (P10721 whole entry, canonical isoform): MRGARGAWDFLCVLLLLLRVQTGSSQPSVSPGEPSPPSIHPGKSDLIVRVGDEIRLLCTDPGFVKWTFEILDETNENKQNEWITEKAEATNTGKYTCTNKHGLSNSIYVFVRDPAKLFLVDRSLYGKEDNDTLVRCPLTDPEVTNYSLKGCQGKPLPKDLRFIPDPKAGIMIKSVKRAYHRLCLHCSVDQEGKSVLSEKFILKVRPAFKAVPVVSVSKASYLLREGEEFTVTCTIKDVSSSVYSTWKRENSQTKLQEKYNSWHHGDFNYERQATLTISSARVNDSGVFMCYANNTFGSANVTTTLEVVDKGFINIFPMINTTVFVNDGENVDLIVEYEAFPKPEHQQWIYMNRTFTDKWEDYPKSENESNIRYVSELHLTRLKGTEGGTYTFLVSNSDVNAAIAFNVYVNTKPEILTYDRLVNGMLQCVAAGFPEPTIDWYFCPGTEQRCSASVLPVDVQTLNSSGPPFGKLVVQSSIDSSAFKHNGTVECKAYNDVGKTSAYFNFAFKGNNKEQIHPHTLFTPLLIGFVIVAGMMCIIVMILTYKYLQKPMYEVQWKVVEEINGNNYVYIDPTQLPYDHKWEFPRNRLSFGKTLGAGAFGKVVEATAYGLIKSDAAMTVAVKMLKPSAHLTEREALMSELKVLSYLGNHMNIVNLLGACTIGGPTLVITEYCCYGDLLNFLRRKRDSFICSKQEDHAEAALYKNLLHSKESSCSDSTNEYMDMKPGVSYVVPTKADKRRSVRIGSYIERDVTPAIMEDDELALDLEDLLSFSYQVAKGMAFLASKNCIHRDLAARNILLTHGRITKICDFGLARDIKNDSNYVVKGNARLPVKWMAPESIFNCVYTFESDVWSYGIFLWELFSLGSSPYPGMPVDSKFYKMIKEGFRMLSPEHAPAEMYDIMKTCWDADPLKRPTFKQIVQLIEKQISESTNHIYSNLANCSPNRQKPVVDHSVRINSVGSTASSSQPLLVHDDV
Chain of Signal transducer and activator of transcription 3 (Homo sapiens) (P40763 whole entry): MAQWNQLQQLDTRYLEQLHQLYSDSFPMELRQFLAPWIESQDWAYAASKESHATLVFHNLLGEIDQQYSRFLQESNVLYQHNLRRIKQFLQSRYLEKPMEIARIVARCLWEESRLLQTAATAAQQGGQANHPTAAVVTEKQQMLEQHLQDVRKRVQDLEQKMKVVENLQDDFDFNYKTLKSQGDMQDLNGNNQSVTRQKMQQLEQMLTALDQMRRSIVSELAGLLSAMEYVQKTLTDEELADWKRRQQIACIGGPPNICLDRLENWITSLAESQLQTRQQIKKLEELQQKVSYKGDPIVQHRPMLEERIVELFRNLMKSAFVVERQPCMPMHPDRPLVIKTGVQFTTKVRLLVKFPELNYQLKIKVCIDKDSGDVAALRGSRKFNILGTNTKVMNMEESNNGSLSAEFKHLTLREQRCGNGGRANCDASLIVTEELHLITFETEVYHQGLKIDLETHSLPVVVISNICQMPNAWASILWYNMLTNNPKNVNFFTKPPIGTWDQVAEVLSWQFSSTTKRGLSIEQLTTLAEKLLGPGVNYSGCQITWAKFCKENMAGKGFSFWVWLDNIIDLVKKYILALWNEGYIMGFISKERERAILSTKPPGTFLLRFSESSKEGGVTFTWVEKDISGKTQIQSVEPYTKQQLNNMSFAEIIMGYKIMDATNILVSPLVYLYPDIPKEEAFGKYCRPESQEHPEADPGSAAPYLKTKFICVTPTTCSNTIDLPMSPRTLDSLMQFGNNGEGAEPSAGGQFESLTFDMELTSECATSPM

As a reminder, the IC50 is the concentration that inhibits the measured activity by half. For `Cc1ccc(NC(=O)c2ccc(CN3CCN(C)CC3)cc2)cc1Nc1nccc(-c2cccnc2)n1` [IMATINIB], the IC50 in experiment [1] was determined as 17 µM.

As for `COc1ccc(-c2c[nH]c3ncc(-c4cccc(NS(=O)(=O)c5ccccc5)c4)cc23)cc1OC`, the IC50 in experiment [2] came to 0.126 µM.

For the molecule `COc1ccc(-c2c[nH]c3ncc(-c4ccc5c(c4)OCO5)cc23)cc1OC`, the figures for the IC50 in experiment [2] and in experiment [3] were 0.0488 µM and 10.8 µM, respectively.

With `COc1cc(OC)cc(-c2c[nH]c3ncc(-c4cccc(N)c4)cc23)c1`, in experiment [2], 0.32 µM corresponded to half-maximal inhibition (IC50).

As to `Cc1ccc(-c2c[nH]c3ncc(-c4cccc(N)c4)cc23)cc1`, the IC50 in experiment [2] is greater than 10 µM.

For `COc1ccc(-c2c[nH]c3ncc(-c4cccc(F)c4)cc23)cc1OC`, the IC50 in experiment [2] was 0.52 µM; in experiment [4], greater than 10 µM.

As for `COc1ccc(-c2c[nH]c3ncc(-c4ccc(C)cc4)cc23)cc1OC`, the IC50 in experiment [2] was 0.571 µM; in experiment [4], greater than 10 µM; in experiment [3] it was greater than 10 µM.

As to `COc1ccc(-c2c[nH]c3ncc(-c4ccc(N)cc4)cc23)cc1OC`, the IC50 in experiment [2] was 0.0091 µM; in experiment [3], 0.0568 µM.

In turn, `COc1cccc(-c2c[nH]c3ncc(-c4cccc(N)c4)cc23)c1` yielded an IC50 in experiment [2] of 0.67 µM.

With `COc1ccc(-c2c[nH]c3ncc(-c4cccc(N(C)C)c4)cc23)cc1OC`, the IC50 in experiment [2] was 0.0292 µM; in experiment [4] it was greater than 10 µM.

On to `COc1ccc(-c2c[nH]c3ncc(-c4ccccc4N)cc23)cc1OC`, for which the concentration for half-maximal inhibition (IC50) in experiment [2] is 1.33 µM; in experiment [4] it was greater than 10 µM.

`Nc1cccc(-c2cnc3[nH]cc(-c4ccccc4N)c3c2)c1` had an IC50 in experiment [2] of 1.42 µM.

Turning to `COc1ccc(-c2c[nH]c3ncc(-c4ccc(OCCN5CCOCC5)c(N)c4)cc23)cc1OC`, the half-inhibitory concentration (IC50) was found to be 0.0139 µM in experiment [2] and 8.54 µM in experiment [3].

Molecule `COc1ccc(-c2c[nH]c3ncc(-c4cncc(NS(=O)(=O)c5ccccc5)c4)cc23)cc1OC` had a half-maximal inhibitory concentration (IC50) in experiment [2] of 0.346 µM. The inhibition result in experiment [5] was “Active”.

As to `COc1ccc(-c2c[nH]c3ncc(-c4cccc(N)c4)cc23)cc1`, in experiment [2], it took 0.398 µM to reach half-maximal inhibition (IC50).

With `COc1ccc(-c2c[nH]c3ncc(-c4ccccc4C)cc23)cc1OC`, the figures for the IC50 in experiment [2] and in experiment [4] were 0.785 µM and greater than 10 µM, respectively.

As for `COc1cc(N)cc(-c2cnc3[nH]cc(-c4ccc(OC)c(OC)c4)c3c2)c1`, the values for the IC50 in experiment [2] and in experiment [3] were 0.0262 µM and greater than 10 µM, respectively.

`COc1ccc(-c2c[nH]c3ncc(-c4ccc(C#N)cc4)cc23)cc1OC`: the IC50 in experiment [2] was 0.426 µM; in experiment [4], greater than 10 µM.

On to `COc1ccc(-c2c[nH]c3ncc(-c4cncc(N)c4)cc23)cc1OC`, for which the 50% inhibitory concentration (IC50) was determined as 0.0108 µM in experiment [2] and 1.45 µM in experiment [4].

For `COc1ccc(-c2c[nH]c3ncc(-c4cccc(N)c4)cc23)cc1F`, in experiment [2], 0.104 µM corresponded to half-maximal inhibition (IC50).

As to `COc1cccc(-c2cnc3[nH]cc(-c4ccc(OC)c(OC)c4)c3c2)c1`, the values for the IC50 in experiment [2] and in experiment [3] were 0.0287 µM and 1.52 µM, respectively.

Turning to `COc1ccc(-c2c[nH]c3ncc(-c4ccc(Cl)cc4)cc23)cc1OC`, the figures for the concentration for half-maximal inhibition (IC50) in experiment [2] and in experiment [4] were 0.457 µM and greater than 10 µM, respectively.

Regarding `COc1ccc(-c2c[nH]c3ncc(-c4cccc(C#N)c4)cc23)cc1OC`, the values for the IC50 in experiment [2], in experiment [4] and in experiment [3] were 0.0638 µM, greater than 10 µM and greater than 10 µM, respectively.

On to `COc1ccc(-c2cnc3[nH]cc(-c4ccc(OC)c(OC)c4)c3c2)c(OC)c1`, for which the values for the IC50 in experiment [2] and in experiment [3] were 0.0292 µM and 5.46 µM, respectively.

Regarding `COc1ccc(-c2c[nH]c3ncc(-c4cnc(N)nc4)cc23)cc1OC`, the IC50 in experiment [2] is 0.0678 µM; in experiment [3], 1.29 µM.

In the case of `COc1ccc(-c2c[nH]c3ncc(-c4ccc(F)cc4)cc23)cc1OC`, the IC50 in experiment [2] was 0.0728 µM; in experiment [4], greater than 10 µM.

In the case of `COc1ccc(-c2c[nH]c3ncc(-c4ccc(C)c(N)c4)cc23)cc1OC`, the figures for the IC50 in experiment [2], in experiment [3] and in experiment [1] were 0.0246 µM, greater than 10 µM and 1.43 µM, respectively.

In experiment [2], `Nc1cccc(-c2cnc3[nH]cc(-c4cccc(N)c4)c3c2)c1` displayed an IC50 of 0.0767 µM.

`Nc1cccc(-c2cnc3[nH]cc(-c4ccc(Cl)cc4)c3c2)c1` showed an IC50 in experiment [2] of 2.26 µM.

As to `Cc1nc(Nc2ncc(C(=O)Nc3c(C)cccc3Cl)s2)cc(N2CCN(CCO)CC2)n1` [DASATINIB], the IC50 in experiment [1] came to 0.82 µM.

In the case of `COc1ccc(-c2c[nH]c3ncc(-c4cccc(N)c4)cc23)cc1OC`, the half-inhibitory concentration (IC50) in experiment [2] was 0.0063 µM; in experiment [4], greater than 10 µM; in experiment [3], 1.06 µM; in experiment [1], 1.68 µM.

Turning to `COc1ccc(-c2c[nH]c3ncc(-c4ccccc4)cc23)cc1OC`, the IC50 in experiment [2] was 0.135 µM; in experiment [4], greater than 10 µM.

`COc1ccc(-c2c[nH]c3ncc(-c4cccc(NC(C)=O)c4)cc23)cc1OC`: the IC50 in experiment [2] stood at 0.0651 µM; in experiment [3] it was 1.16 µM.

Regarding `COc1ccc(-c2c[nH]c3ncc(-c4cc(F)cc(F)c4)cc23)cc1OC`, the IC50 in experiment [2] was 0.102 µM; in experiment [4], greater than 10 µM.

Turning to `COc1ccc(-c2c[nH]c3ncc(-c4cccnc4)cc23)cc1OC`, the IC50 was 0.0601 µM in experiment [2], greater than 10 µM in experiment [4] and 3.33 µM in experiment [3].

Turning to `COc1ccc(-c2c[nH]c3ncc(-c4ccncc4)cc23)cc1OC`, the IC50 in experiment [2] worked out at 0.0321 µM; in experiment [4], 9.7 µM.

In the case of `Cc1ccc(C(=O)Nc2ccc(CN3CCN(C)CC3)c(C(F)(F)F)c2)cc1C#Cc1cnc2cccnn12` [PONATINIB], the IC50 in experiment [1] was 0.35 µM.

As for `COc1ccc(-c2c[nH]c3ncc(-c4cccc(C)c4)cc23)cc1OC`, the IC50 in experiment [2] was 0.261 µM; in experiment [4] it was greater than 10 µM.

Take `COc1ccc(-c2cnc3[nH]cc(-c4ccc(OC)c(OC)c4)c3c2)cc1`: the IC50 was 0.0321 µM in experiment [2], greater than 10 µM in experiment [4] and 0.371 µM in experiment [3].
